Here are results for 97 molecules from ChEMBL document CHEMBL4513216, “Probing the Open Global Health Chemical Diversity Library for Multistage-Active Starting Points for Next-Generation Antimalarials” (ACS Infect Dis, 2020).

This data set in a line: Toxicity liver stage against HepG2, at 10uM. The format is cell-based. More on the design: test concentration 10 uM, cell line HepG2-A16-CD81EGFP. As to conditions: human, HepG2-A16-CD81EGFP cells; read-out: INHIBITION
In short, it runs like this: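 Uninfected HepG2-A16-CD81EGFP cells, 3 × 10^3 per well, 1536-well, plated on prespotted compound at 10 μM final, parasite-free screening media added to match infected plates; puromycin 10 μM positive, DMSO 0.5% negative; run in parallel with 48 h PbLuc assay at 37 °C, 5% CO2; viability by CellTiter-Glo luminescence, normalized to controls.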
Consider `CNC(=O)N1C[C@H]2CC[C@@]3(N=C(c4ccccc4)NC3=O)[C@H]2C1`, for which the cytotoxicity at 10 µM is -9.84%.

In the case of `COCC(C)NC(=O)c1nnn(-c2ccc(F)cc2)n1` (configuration not stated), the cytotoxicity at 10 µM was -20.6%.

Consider `CC1CN(Cc2cc(C#N)ccc2F)CCN1Cc1nccn1C` (configuration not stated), for which the cytotoxicity at 10 µM was -6.33%.

Take `Cc1ccc(-n2ncc(C(=O)NC3CCCCC3)c2N)cc1`: the cytotoxicity at 10 µM was -50.6%.

Consider `O=C(CN1CCC(c2ccnn2CCO)CC1)NCC1CCCCC1`, for which the cytotoxicity at 10 µM was -0.463%.

As for `O=C(CN1CCCCC1)Nc1cc(C(F)(F)F)ccc1-n1cccc1`, the cytotoxicity at 10 µM stood at 5.24%.

Consider `COC(C)C(=O)N(CC(N)=O)Cc1cccc(Oc2ccccc2)c1` (configuration not stated), for which the cytotoxicity at 10 µM worked out at 1.46%.

Regarding `CCc1ccc(CNC(=O)c2ccc(N3CCOC3=O)cc2)s1`, the cytotoxicity at 10 µM was 22.5%.

`Cc1cccc(Nc2cccc(C3CCCN(Cc4ncc[nH]4)C3)n2)n1` (configuration not stated): the cytotoxicity at 10 µM was -24.1%.

As to `NC(=O)CN1CCCC1c1cncc(Oc2ccc(Cl)cc2)n1` (configuration not stated), the cytotoxicity at 10 µM was -10.4%.

As to `Cc1cc(C)n(C2CN(c3ncnc4c3CCNCC4)C2)n1`, the cytotoxicity at 10 µM is 7.99%.

Consider `Cn1cnnc1-c1cncc(NCc2ccccc2Br)c1`, for which the cytotoxicity at 10 µM was found to be 6.53%.

For `O=C1CCCCN1Cc1cccc(OC(F)F)c1`, the cytotoxicity at 10 µM stood at 3.17%.

For the molecule `NC(=O)CN1CCN(c2ccnc3c(F)ccc(F)c23)CC1`, the cytotoxicity at 10 µM was determined as 0.315%.

Consider `CC(C)Cc1noc(CN(C)c2ncccn2)n1`, for which the cytotoxicity at 10 µM came out at 5.23%.

Consider `Cc1ccc(-c2cc(CNC(=O)N3CCOC(C)C3)on2)cc1` (configuration not stated), for which the cytotoxicity at 10 µM was -6.09%.

On to `c1cnn(CCC2CCCCN2Cc2cnc(C3CCCCC3)nc2)c1` (configuration not stated), for which the cytotoxicity at 10 µM was determined as 0.106%.

As for `CCN(CC)c1ccc(C(=O)N2CCC(c3nc(C)no3)CC2)cn1`, the cytotoxicity at 10 µM was -7.42%.

`CCC=C(C)C(=O)NCc1ccnc(OC)c1`: the cytotoxicity at 10 µM was -2.51%.

As to `Cc1nc(C)n(CC2CN(Cc3ccccc3C#N)CCO2)n1` (configuration not stated), the cytotoxicity at 10 µM was -8.8%.

For `Cc1nn(-c2ccccc2)cc1C(=O)N1CCCC1c1cnn(C)c1` (configuration not stated), the cytotoxicity at 10 µM was -1.86%.

Regarding `Cn1cc(-n2cc3nc(N4CCOCC4)[nH]cc-3c2=O)cn1`, the cytotoxicity at 10 µM was determined as 7.36%.

Consider `CC(=O)N(Cc1noc(C)n1)C1CCN(Cc2ncc(C(C)C)o2)C1` (configuration not stated), for which the cytotoxicity at 10 µM was -13.2%.

For the molecule `CCOc1ccc(NC(=O)NCc2csc(NC)n2)cc1C`, the cytotoxicity at 10 µM was -3.91%.

Take `O=C(c1cnn[nH]1)N1CCCC1c1nc2cc(F)ccc2[nH]1` (configuration not stated): the cytotoxicity at 10 µM stood at 2.68%.

Consider `CN(Cc1nc2c(cnn2C)c(=O)[nH]1)Cc1ccccc1Cl`, for which the cytotoxicity at 10 µM was -5.82%.

Take `OC(c1ccccn1)C1CCN(Cc2cc3n(n2)CCNC3)CC1` (configuration not stated): the cytotoxicity at 10 µM came to 15.4%.

Consider `O=C(c1ccccc1)N1CCOC2(CCN(Cc3cccs3)CC2)C1`, for which the cytotoxicity at 10 µM is 0.64%.

On to `CCCc1cc(C(=O)NCCCC(=O)N2Cc3ccccc3C2)[nH]n1`, for which the cytotoxicity at 10 µM was determined as 8.81%.

Regarding `Cc1c(NC(=O)c2cnc[nH]2)cccc1C(=O)NC(C)(C)C`, the cytotoxicity at 10 µM was -6.46%.

As to `CCCn1cc(C(=O)NCc2nnc(-c3ccc(C)nc3)o2)c(C)n1`, the cytotoxicity at 10 µM is -0.277%.

For `Cc1nc(-c2ccsc2)ccc1C(=O)NCCN1CCN(C)CC1`, the cytotoxicity at 10 µM is -11.2%.

Turning to `Cc1cnn(CC2CCCCN2C(=O)c2ccc3[nH]c(=O)[nH]c3c2)c1` (configuration not stated), the cytotoxicity at 10 µM turned out to be 5.8%.

As for `CCOc1ccnc(N[C@@H](Cc2ccccc2)C(N)=O)n1`, the cytotoxicity at 10 µM stood at 10.7%.

Consider `Fc1cnc(N2CCCn3c(nnc3Cn3cccc3)C2)nc1`, for which the cytotoxicity at 10 µM was -134%.

For the molecule `COc1cccc(S(=O)(=O)CCNCCn2cccn2)c1`, the cytotoxicity at 10 µM was -4.96%.

With `Cc1noc(C)c1CN1C[C@H](C)[C@]2(CCN(Cc3cccnc3)C2=O)C1`, the cytotoxicity at 10 µM worked out at 4.59%.

For the molecule `Cc1cnn(CC2CCCN2C(=O)c2sccc2-n2cnnn2)c1` (configuration not stated), the cytotoxicity at 10 µM was -15%.

`Cn1cc(CN2CCCN(C(=O)c3ccc4ccccc4n3)CC2)cn1`: the cytotoxicity at 10 µM is -1.9%.

As to `O=C(O)c1coc(COc2cccc(F)c2)n1`, the cytotoxicity at 10 µM turned out to be 0.523%.

As to `CC(C)(C)c1n[nH]c(C2CN(C(=O)c3cnc[nH]3)CCO2)n1` (configuration not stated), the cytotoxicity at 10 µM came out at 0.152%.

Regarding `CN1CC[C@]2(CN(C(=O)c3ccc[nH]3)C[C@H]2c2ccccc2)C1=O`, the cytotoxicity at 10 µM turned out to be 11.6%.

With `CC1CCN(C(=O)CSc2nc3c(cnn3CCO)c(=O)[nH]2)CC1`, the cytotoxicity at 10 µM is 7.98%.

On to `Cc1cc(C)c2c(N3CCCN(C(=O)C4CCC4)CC3)ncnc2n1`, for which the cytotoxicity at 10 µM was -10.7%.

As for `O=S(=O)(N1CCOCC1)N1CCCCC1CCc1ccc(O)cc1` (configuration not stated), the cytotoxicity at 10 µM is -4.44%.

For `CCCNC(=O)c1cc(C(C)C)nc(N2CCCC2)n1`, the cytotoxicity at 10 µM stood at 8.77%.

As for `Cc1cccc(C2CC(=O)Nc3c2c(=O)[nH]n3C(C)C)c1` (configuration not stated), the cytotoxicity at 10 µM was -3.33%.

With `CCC1COCCN1C(=O)CNC(=O)c1ccoc1C` (configuration not stated), the cytotoxicity at 10 µM is -7.51%.

For `OCC1CCCN1c1cc(NCCc2c[nH]c3ccccc23)ncn1` (configuration not stated), the cytotoxicity at 10 µM was -7.06%.

Consider `O=C(c1ccoc1)N1CCC2(CC1)C(=O)N(CC1CC1)c1ccccc12`, for which the cytotoxicity at 10 µM is 10.7%.

`COc1ccc(F)c(CN2CCCC3(CCN(S(C)(=O)=O)C3)C2)c1` (configuration not stated): the cytotoxicity at 10 µM is -2.93%.

As for `Cc1cc(NC(=O)CSc2nc(=O)ccn2C(C)C)no1`, the cytotoxicity at 10 µM was found to be 0.841%.

With `Cc1cc(C(=O)N2CCOC[C@H](Oc3cccnc3)C2)c(C(F)(F)F)o1`, the cytotoxicity at 10 µM amounted to 3.11%.

Regarding `O=C(c1ccnc(-n2ccnc2)c1)N1CCCC(n2cccn2)C1` (configuration not stated), the cytotoxicity at 10 µM was 1.21%.

`CC(=O)N[C@H]1CCO[C@@H](c2cccc(NC(=O)c3ccc(=O)[nH]n3)c2)C1`: the cytotoxicity at 10 µM was determined as 4.46%.

Turning to `CC(O)CN(C(=O)NC1CC1)C(C)C` (configuration not stated), the cytotoxicity at 10 µM amounted to 13.1%.

For `c1coc(CN2CC[C@H]3O[C@@H](COCC4CC4)CC[C@H]32)c1`, the cytotoxicity at 10 µM is -137%.

In the case of `O=C(Nc1ccncc1)NC1CCN(c2ccccc2OC(F)F)C1` (configuration not stated), the cytotoxicity at 10 µM amounted to 15.6%.

Take `O=C(NCC1CC1)C1CCC2(CCN(C(=O)c3cnccn3)CC2)O1` (configuration not stated): the cytotoxicity at 10 µM is -9.28%.

For the molecule `Cc1cnn(CC2CCCN2C(=O)c2cccc3c2OCO3)c1` (configuration not stated), the cytotoxicity at 10 µM is -5.25%.

In the case of `CCC(C)CS(=O)(=O)NC(=O)C1CC1` (configuration not stated), the cytotoxicity at 10 µM is -4.69%.

Take `COCC(NC(=O)c1ccc(O)nc1)c1ccc(C)o1` (configuration not stated): the cytotoxicity at 10 µM was 4.96%.

Regarding `COC1COC2(CCN(C(=O)c3cnc(C)cn3)CC2)C1` (configuration not stated), the cytotoxicity at 10 µM was 4.29%.

Regarding `CC(C)Cc1cc(-c2cc(-c3ccc[nH]3)nc(N)c2C#N)n[nH]1`, the cytotoxicity at 10 µM stood at 14.3%.

As to `CCc1noc(CN(C)C2CCN(c3sccc3C#N)C2=O)n1` (configuration not stated), the cytotoxicity at 10 µM is 7.73%.

`Cc1ccc(C)c(CS(=O)(=O)CC(=O)NC(C)c2ccc(F)cc2F)c1` (configuration not stated): the cytotoxicity at 10 µM stood at 9.71%.

Consider `COc1ncnc(N)c1CNCCOc1ccccc1Cl`, for which the cytotoxicity at 10 µM is 6.24%.

`Cc1nc(N(C)C)nc(N2CCC3(CC2)CNC(=O)O3)c1C`: the cytotoxicity at 10 µM came out at 14.9%.

For `CSCc1cccc(NC(=O)N2CCC(N3CC=CC3)C2)c1` (configuration not stated), the cytotoxicity at 10 µM is -1.83%.

With `Cc1cnc(C)c(N2CCC(c3nccn3Cc3cscn3)CC2)n1`, the cytotoxicity at 10 µM stood at 1.89%.

For the molecule `Cc1ccccc1CC(=O)N(C)CC1(O)CCCN(c2ccccn2)C1` (configuration not stated), the cytotoxicity at 10 µM was -18.3%.

Regarding `Cc1noc([C@]23COC[C@H]2CN(C(C)C)C3)n1`, the cytotoxicity at 10 µM worked out at 1.44%.

For the molecule `CCN1CCN(C(=O)COCc2cccc(OC)c2)CC1`, the cytotoxicity at 10 µM was -11.5%.

`COc1cc(OC)cc(C2NC(=O)CN2Cc2ccc(Br)cc2)c1` (configuration not stated): the cytotoxicity at 10 µM is -6.67%.

In the case of `CCNC(=O)CCC(=O)Nc1nc(C)c(Cc2ccc(F)cc2)s1`, the cytotoxicity at 10 µM is 6.68%.

`CCc1cnc(N2C[C@@H](NC(=O)c3cscn3)[C@H]3COC[C@H]32)nc1`: the cytotoxicity at 10 µM is -127%.

On to `Cc1cc(CN2CC[C@H]3C[C@@H](C)O[C@@H]3C2)no1`, for which the cytotoxicity at 10 µM is -75.5%.

On to `O=C(NCc1ccccc1CN1CCC(O)CC1)Nc1ccccn1`, for which the cytotoxicity at 10 µM was found to be 8.52%.

For the molecule `O=C(NS(=O)(=O)c1cnn(-c2ccccc2F)c1)c1ccco1`, the cytotoxicity at 10 µM is -8.86%.

In the case of `CCN1CC(C(=O)N2CCN(c3nsc4ccccc34)CC2)CCC1=O` (configuration not stated), the cytotoxicity at 10 µM is 16.2%.

As to `O=S(=O)(Nc1ccc2c(c1)OCCO2)N1CCCCC1`, the cytotoxicity at 10 µM was determined as 3.96%.

For `c1ccc(CN2CCc3ncnc(-c4cccnc4)c3CC2)nc1`, the cytotoxicity at 10 µM is -75.7%.

`CC(C)COCC(NC(=O)c1ccncc1)c1ccco1` (configuration not stated): the cytotoxicity at 10 µM was -9.53%.

In the case of `COc1ccc(CN(C)C(=O)CCC(=O)c2cccs2)c(OC)c1OC`, the cytotoxicity at 10 µM is -10.7%.

In the case of `COc1ccc(CCNCc2c(C)nn(C)c2N(C)C)cc1OC`, the cytotoxicity at 10 µM was -11.3%.

In the case of `COC[C@]1(O)CCN(c2cc(N3CCOCC3)ncn2)CC1(C)C`, the cytotoxicity at 10 µM is -3.81%.

For the molecule `Cc1nc(C2(NC(=O)NCc3cc(C#N)ccc3F)CCCC2)no1`, the cytotoxicity at 10 µM was -4.2%.

With `CC(C)(C)OC(=O)N1CCC(C(=O)NCCNc2ncccn2)CC1`, the cytotoxicity at 10 µM is -10.3%.

As to `CCc1cc(O)nc(C2CCCN2C(=O)COC)n1` (configuration not stated), the cytotoxicity at 10 µM was -11.5%.

With `O=C(C1CNCCN1C(=O)CCOc1ccccc1)N1CCCC1` (configuration not stated), the cytotoxicity at 10 µM was -7.42%.

Regarding `CN(C)C(CNC(=O)NCc1ccco1)c1cccs1` (configuration not stated), the cytotoxicity at 10 µM is -3.29%.

Turning to `Cc1cccc(C(=O)N2CCN(c3ccc(-n4cccc4)nn3)CC2)c1`, the cytotoxicity at 10 µM amounted to 67.1%.

With `CCc1ocnc1C(=O)N1CCC(C2CCN(c3ncccn3)CC2)C1` (configuration not stated), the cytotoxicity at 10 µM came to 3.6%.

As for `CCC(=O)N1CCc2nc(N3CCOCC3)nc(N(C)C)c2CC1`, the cytotoxicity at 10 µM was 28.9%.

With `O=C(c1ccccc1F)N1CCC2(CC1)CC(N1CCCC1)CO2` (configuration not stated), the cytotoxicity at 10 µM was -120%.

As for `NC(=O)c1ccc(NC(=O)c2ccncc2F)cn1`, the cytotoxicity at 10 µM was determined as 6.48%.

Regarding `CC(C)S(=O)(=O)CC(=O)N(Cc1ccsc1)c1ccccc1`, the cytotoxicity at 10 µM is -5.24%.
